Test [1] relates to 130nt-RNA. Briefly: EMSA, binding to 32P-labelled 130nt-RNA. The settings on record: peptide 9 to 30 μM. More on the design: species or system Trypanosoma cruzi. In a few lines: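 The probe was a T7 transcript radiolabelled with [α-32P]UTP, gel-purified and desalted on Sephadex G-50. Probe (0.72 nM) was incubated with increasing peptide for 30 min at 37 °C. Peptide stocks were 500 μM in PBS with 30 μM ZnCl2. Gels were dried and phosphorimaged. Kd is the peptide concentration giving 50 % RNA bound, from a Hill-equation fit.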
Background: In EMSA bound probe runs differently from free probe, usually more slowly.

The test system of test [2] is 135nt-ssDNA. Briefly: EMSA, binding to 32P-labelled 135nt-ssDNA. More on the design: species or system Trypanosoma cruzi.
For test [3], the system named is 135bp-dsDNA. Briefly: EMSA, binding to 32P-labelled 135bp-dsDNA. The conditions noted are these: peptide 0.9-30 μM. More on the design: species or system Trypanosoma cruzi.
For test [4], the system named is 29/mm29c DNA duplex. As to the kind of experiment: DNA-melting assay on mismatched duplex. It counts as biochemical. The conditions noted are these: 1 μM peptide, 32P-29mer/mm29c duplex. In a few lines:
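A 32P-29mer and its complementary strand carrying four internal mismatches (mm29c) were annealed in water: 5 min at 95 °C, NaCl added to 50 mM, then slowly cooled to 22 °C. It was incubated 5 min at 25–55 °C, sampled every 5 °C into ice-cold tRNA/SDS/Ficoll stop mix, run on native 15 % PAGE and phosphorimaged.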

Test [5] concerns stable duplexes. The conditions noted are these: read-out: Conc50, concentration required to reach the formation of 50% of stable duplexes as a measure of NAC activity; NO = no observed activity; cited from earlier work.

The text below walks through data of publication PMC2805920 (Biochemical Journal, 2009).

For the substance “LT……CPHCDSTLTGFSGLVSHCRSFHP [compound 5032]”, the “RNA-binding affinity (in words)” value in test [1] is on record as “complete loss of affinity”. Further, the “ssDNA-binding affinity (in words)” value in test [2] is “very low affinity”. The “dsDNA-binding affinity (in words)” value in test [3] is “no affinity”. Moreover, in test [4], the “effect on the Tm of the mismatched DNA duplex (in words)” value is “does not have any influence on the Tm”. The EC50 in test [5] is above 30 µM.

For the substance “TVPPSAREEDVSPV…TLTRRRKEKC [compound 5030]”, in test [1], the “RNA-binding affinity (in words)” value is on record as “eliminated”. The “dsDNA-binding affinity (in words)” value in test [3] is reported as “complete loss of binding affinity”. Also, the “effect on the Tm of the mismatched DNA duplex (in words)” value in test [4] is listed as “does not have any influence on the Tm”. Further, the EC50 in test [5] is above 30 µM.
